We go through 20 sequences from the EternaBench riboswitch data.

In this series the test system is MS2 coat protein. The series is described as follows: apparent Kd, MS2 coat protein; higher = weaker binding; RNA-MaP array; FMN 200 µM where present. The essentials:
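Stalled E. coli RNA polymerase produced the designs on Illumina sequencing-chip clusters. SNAP-549-labelled MS2 coat protein was added from 0.7 or 1.5 nM, doubling to 3 µM, without and then with constant ligand, in 100 mM Tris-HCl pH 7.5, 80 mM KCl, 4 mM MgCl2, BSA, DTT, yeast tRNA and Tween-20. The apparent Kd is the median of filtered per-cluster fits of green signal normalised to red-channel RNA signal and control-cluster median Fmax.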

Setting [1] is: designed as: OFF switch for flavin mononucleotide, no ligand.
Setting [2] is: ligand present: flavin mononucleotide, designed as: OFF switch for flavin mononucleotide.
The mark [3] stands for this setting: designed as: ON switch for flavin mononucleotide, no ligand.
The mark [4] stands for this setting: ligand present: flavin mononucleotide, designed as: ON switch for flavin mononucleotide.

For orientation: apparent Kd means a dissociation constant that holds for the conditions of the assay. With “AUAAAUCAUGUAGGAUAUGCGUGGCGAAGCUAUGCAGAAGGACAUGAGGAUCACCCAUGUCGUUCCGUCUGCGUACAGACGGAA”, the “apparent Kd” value is, setting by setting: under setting [1], 33.8 nM; under setting [2], 306 nM.

As to “AAGUCACAUGAGGAUCACCCAUGUCGUAAACGAUGAGGAUAUAGGAACGAAAGAAAAAAACUAGAAGGUAUAACAA”, the “apparent Kd” value by setting is: under setting [3], 52.2 nM; under setting [4], 52 nM.

With “CUUCAGUCAGGAUAUGUUAAUCUCGCCACUCCGCGAGCCGGACAGAAGGGACAUGAGGAUCACCCAUGUUAAAC”, the “apparent Kd” value under setting [1] was 29.5 nM and the “apparent Kd” value under setting [2] worked out at 21.9 nM.

For “CGUCCUCUAGUUAGGAUAUUGUCUCGGAUACGAAACAAGAAGGGACAUGAGGAUCACCCAUGUAAUGAGGACGA”, the “apparent Kd” value by setting is: under setting [1], 29.2 nM; under setting [2], 28.2 nM.

Regarding “GGAUAGGACCGAGGAUAUACGUGCUAGAGAUACUAGCAAAAUUUCCUCACAUGAGGAUCACCCAUGUAGAAGGCUGUCCUAUCG”, the “apparent Kd” value by setting is: under setting [1], 5.78 nM; under setting [2], 12.5 nM.

Regarding “UGUCGGAGCAGAGGAUAUUACAUGAGGAUCACCCAUGUAUGAGCCAAUAGCUGGAAACAGCAAUGUAAGAAGGCUGCUCCGACA”, the “apparent Kd” value under setting [1] stood at 19.1 nM and the “apparent Kd” value under setting [2] came out at 206 nM.

As to “GCACUUAGAGAUGAACCGUUACUAACAUGAGGAUCACCCAUGUAGGAUAUGCUAAUAGUAUUGAAGCAGAAGGACACUAAGUGC”, the “apparent Kd” value is, setting by setting: under setting [1], 5.25 nM; under setting [2], 6.51 nM.

With “CCAGCGUAUGUGAGGAUAUGCUGGUCCUUGGAUCAGCAGAAGGCACAUGAGGAUCACCCAUGUAGAGACGUUGG”, the “apparent Kd” value under setting [1] is 27 nM and the “apparent Kd” value under setting [2] was 29.8 nM.

For “AUAAAACGAGGAUAUGCUGGGCUUCUGUGAUGCAUAUGCUCACAUGAGGAUCACCCAUGUAGAAGGUGUAAAAU”, the “apparent Kd” value runs as follows: under setting [1], 278 nM; under setting [2], 289 nM.

Take “AGUGUCAUCGAGAAGGCCUCAACAUGAGGAUCACCCAUGUUGUAAUAUGGGAGGAUAUCGAUGAUACAGCUACGUUUCGUAGCC”: the “apparent Kd” value by setting is: under setting [3], 19.5 nM; under setting [4], 5.91 nM.

For the sequence “UUAAAUCAUGUAGGAUAUGCAUGGCGAAGCUACGCAGAAGGACAUGAGGAUCACCCAUGUUAUAGCGUCUGAGUACAGAUGCAA”, the “apparent Kd” value came to 79.6 nM under setting [1] and 268 nM under setting [2].

Take “UGGUUGUGAGGAUAUACGUUUUUUAACUUUUGUUUUAUAUUGUAGAAGGCACAUGAGGAUCACCCAUGUUACGU”: the “apparent Kd” value runs as follows: under setting [1], 22.9 nM; under setting [2], 30.8 nM.

“UCUAGACAUGAGGAUCACCCAUGUGAGGAUAUGAUGCGAUCGUCGAAAGACGAUAGCAUCAGAAGGCACAAAUG”: the “apparent Kd” value came to 66.5 nM under setting [1] and 200 nM under setting [2].

For the sequence “AUUUUUUGUCAUGUACAUGAUGAACAUGAGGAUCACCCAUGUAGAAGGAAUUUUUUUAAGUUUAGUUAGGAUAUACAUAUAUUU”, the “apparent Kd” value under setting [1] turned out to be 16.6 nM and the “apparent Kd” value under setting [2] was determined as 10.8 nM.

For the sequence “UUUAAGUGAGGAUAUACGAAUAGUAAGUAAGUAUUACAGACGUAGAAGGCACAUGAGGAUCACCCAUGUAAAUA”, the “apparent Kd” value was determined as 30.1 nM under setting [1] and 28.2 nM under setting [2].

For “GUAUUAAAGAUCCAUUUAUACAACAUGAGGAUCACCCAUGUGCAGGAUAUCGUGUGUUUUUUAUUCGAGAAGGGCAAAUUCAUU”, the “apparent Kd” value reads like this: under setting [1], 37 nM; under setting [2], 85.2 nM.

Regarding “UAGAAGUCAGGAUAUGCAUGGCGGGACUUGCGUCGUGGCGUGCAGAAGGGACAUGAGGAUCACCCAUGUAAAGA”, the “apparent Kd” value under setting [1] turned out to be 56.1 nM and the “apparent Kd” value under setting [2] amounted to 53.4 nM.

For “CUUUUGUGAGGAUAUUCGUAGUAAAUAAAUAAAAUUAUUACGGAGAAGGCACAUGAGGAUCACCCAUGUUCCUU”, the “apparent Kd” value is, setting by setting: under setting [1], 17.1 nM; under setting [2], 50.3 nM.

For the sequence “CUAGCCCAGCCCGCCUAGUUCGGGAGAAGGAGGAGACAUGAGGAUCACCCAUGUGGCCUUAUCUCCUAGGAUAUCCCGGCGGGA”, the “apparent Kd” value under setting [1] came out at 5.56 nM and the “apparent Kd” value under setting [2] was found to be 21.6 nM.

As for “GUAGCAUAUGAUUUACAUGAGGAUCACCCAUGUAUCUUGGGUAAGGAUAUUGAUGUUAUGUUAAUCAAGAAGGUACUAUGCUAC”, the “apparent Kd” value under setting [3] was 50.5 nM and the “apparent Kd” value under setting [4] stood at 8.66 nM.
